High-throughput results deposited in PubChem BioAssay by several laboratories.
CHOP inhibitor – inhibitors of CHOP induction in ER stress response; AID 2732; hit rate 3.8% among 220,000; inhibition, % at 10 µM; CHO-K1 CHOP-promoter luciferase, tunicamycin-induced, 15-18 h;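 active = compounds that reduced the stress-induced luciferase reporter signal by more than about 70% of percent inhibition, limit read from the data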;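 also: 0% = tunicamycin plus vehicle and 100% = wells without tunicamycin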
XBP1 UPR activ – activators of adaptive arm of unfolded protein response (XBP1); CHO-XBP1 luciferase reporter, IRE1-XBP1 UPR activation, luminescence; percent of tunicamycin response, DMSO as zero; activation, % at 20 µM; hit rate 0.33% among 330,000;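 active = versus positive control, 20 µM dose yields 30% or more activation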;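 also: 100% = tunicamycin at 10 µg/mL and 0% = DMSO only wells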
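Signal: luciferase luminescence; Assay system: CHO-XBP1 luciferase reporter cells; Amount: one thousand reporter cells per well; Dosing: 20 µM single concentration, DMSO 1%; Benchmarks: high control tunicamycin 10 µg/mL final, low control DMSO vehicle only; Schedule: 6 h compound exposure at 37 °C, 5% CO2; Evaluation: percent activation relative to tunicamycin reference.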
Bfl-1 A1 inh – inhibitors of the anti-apoptotic protein A1, read as caspase activation; MEF A1-2A-BIM cells, Caspase-Glo 3/7 luminescence, 3 h; percent of clofoctol response, vehicle zero; caspase activation, % (concentration not given with the values); hit rate 0.066% among 330,000; AID 2462;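 active = over half of replicate activation scores above 10%, or exactly half above 10 with the replicate mean above 10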
UPR CHOP act – apoptotic UPR (CHOP) activation | CHO-CHOP luciferase reporter, luminescence; percent of tunicamycin response over DMSO baseline | activation, % at 10 µM | hit rate 0.34% among 330,000;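 active = at 10 µM dose, activation of 40% or more, normalized to positive control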;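 also: 100% = tunicamycin at 10 µg/mL and 0% = DMSO alone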
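assay system = CHO CHOP reporter cells | amount = 500 CHO-CHOP cells per well | buffer or medium = F12 with 10% FBS | incubation = 16-18 h cell attachment, then 6 h compound exposure, 37 °C | detection = luminescence read with Steady-Glo | read-out = percent activation relative to tunicamycin control | controls = tunicamycin high control, DMSO low control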
CHOP confirm – confirmation of CHOP induction inhibitors. shares compounds with CHOP inhibitor. CHO-CHOP promoter luciferase reporter, tunicamycin-induced, luminescence. inhibition, % at 10 µM. hit rate 45% among 2,100;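 active = mean of three repeat readings of reporter signal inhibition above a set limit, cut at about 70% in these data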;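 also: 0% = tunicamycin plus vehicle and 100% = wells lacking tunicamycin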
* hit, by the source's call. Many of the other results were omitted from the sample, so hits are more common in it than they were.

Screening CCOc1ccc(NC(=O)c2ccccc2NC(=O)CN(C)CC(=O)Nc2ccc(C)cc2)cc1 returned CHOP inhibitor 107*, XBP1 UPR activ 5, Bfl-1 A1 inh 0, UPR CHOP act 1 and CHOP confirm 53.
`CC(C)=C1C2CCC1C(C(=O)Nc1sc(C)c(-c3ccc(C(C)C)cc3)c1C(N)=O)C2C(=O)O` (configuration not stated) gave CHOP inhibitor 103*, XBP1 UPR activ -6, Bfl-1 A1 inh 0, UPR CHOP act 0 and CHOP confirm 100*.
CCCc1ccc(C(=O)NNC(=O)c2ccc(Br)cc2)cc1 was read as CHOP inhibitor 99*, XBP1 UPR activ -2, Bfl-1 A1 inh 0, UPR CHOP act 0 and CHOP confirm 42.
For CNCC(O)COc1ccccc1 (configuration not stated) the results were CHOP inhibitor 104*, XBP1 UPR activ 2, Bfl-1 A1 inh 1, UPR CHOP act -1 and CHOP confirm 5.
For Cc1ccc(-c2cc(-c3ccc(Cl)cc3)c(C#N)c(N)n2)o1 the results were CHOP inhibitor 98*, XBP1 UPR activ -2, Bfl-1 A1 inh 0, UPR CHOP act 0 and CHOP confirm 5.
Screening CCC(=O)N1CCN(c2ccc(NC(=O)c3ccc([N+](=O)[O-])o3)cc2Cl)CC1 returned CHOP inhibitor 25.
Screening CC(C)(CNC(=O)c1cc([N+](=O)[O-])ccc1N1CCC(Cc2ccccc2)CC1)N1CCOCC1 returned XBP1 UPR activ -1, Bfl-1 A1 inh -1 and UPR CHOP act 0.
COc1cc(N=c2ssnc2Cl)cc(OC)c1 was read as CHOP inhibitor 106*, XBP1 UPR activ 0, Bfl-1 A1 inh 0, UPR CHOP act 3 and CHOP confirm 20.
Screening C=Cc1ccc(N=Cc2c(O)ccc3ccccc23)cc1 returned XBP1 UPR activ 0, Bfl-1 A1 inh 1 and UPR CHOP act 4.
`CCOc1ccc(N2C(=O)C3ON(c4ccccc4)C(c4ccco4)C3C2=O)cc1` (configuration not stated) gave CHOP inhibitor 38, XBP1 UPR activ 0, Bfl-1 A1 inh 0 and UPR CHOP act 1.
Screening CC1=C(C)/C(=N\OS(=O)(=O)c2ccc(C)cc2)C=CC1=O returned CHOP inhibitor 108*, Bfl-1 A1 inh 0 and CHOP confirm 104*.
Screening CSc1ccccc1NC(=O)Nc1cccc(Cl)c1C returned CHOP inhibitor 66, XBP1 UPR activ -1, Bfl-1 A1 inh 0 and UPR CHOP act 2.
For CC(C)(C)c1cc(-c2nc(N)nc(N)n2)cc(C(C)(C)C)c1 the results were CHOP inhibitor 103*, XBP1 UPR activ -2, Bfl-1 A1 inh 0, UPR CHOP act 1 and CHOP confirm 57.
`N#Cc1c(NCCN)nc(-c2ccco2)c2c1CCCC2` gave CHOP inhibitor 105*, XBP1 UPR activ -1, Bfl-1 A1 inh 0, UPR CHOP act 0 and CHOP confirm 30.
For Cc1oc2ccc(NS(=O)(=O)c3ccc(C(C)(C)C)cc3)cc2c1C(=O)Nc1ccccc1 the results were CHOP inhibitor 107*, XBP1 UPR activ -4, Bfl-1 A1 inh 0, UPR CHOP act 3 and CHOP confirm 45.
For OC(COc1ccc(Cl)cc1)CN1C2=NCCCN2c2ccccc21 (configuration not stated) the results were CHOP inhibitor 0, XBP1 UPR activ -2, Bfl-1 A1 inh 0 and UPR CHOP act 1.
`N=C1S/C(=C\c2cn[nH]c2-c2ccc(F)cc2)C(=O)N1c1ccccc1F` gave CHOP inhibitor 103*, XBP1 UPR activ -1, Bfl-1 A1 inh -1, UPR CHOP act 6 and CHOP confirm 43.
O=C(Nc1ccccc1N1CCN(C(=O)c2ccc(Cl)cc2)CC1)c1cccnc1 was read as CHOP inhibitor 5, XBP1 UPR activ -1, Bfl-1 A1 inh 0 and UPR CHOP act 0.
`OCCCNc1cc(-c2ccnc(Nc3cccc(Cl)c3)n2)ccn1` gave CHOP inhibitor 103*, XBP1 UPR activ -5, Bfl-1 A1 inh -2, UPR CHOP act 2 and CHOP confirm 107*.
`COc1ccc(OC)c(Nc2nc3ccc(C)cc3n3cnnc23)c1` gave XBP1 UPR activ 16, Bfl-1 A1 inh -1 and UPR CHOP act 3.
